Assay results published in ChEMBL document CHEMBL5058577, “EUbOPEN Chemogenomics Library 2 (Multiplex)” (2022).

System: Fibroblast
Experiment: Multiplex assay against human fibroblast
Assay type: toxicity, cell-based
Summary of the method: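 Imaging took place on a CQ1 microscope at 37°C and 5% CO2 once compound had been added to live cells stained at seeding with Hoechst33342, BioTracker Green Microtubule Cytoskeleton Dye, MitoTracker Red and Annexin V Alexa Fluor 680. CellPathfinder machine-learning gating classed cells as Hoechst high-intensity objects or normal cells, classed normal cells as having healthy, pyknosed or fragmented nuclei, and classed pyknosed cells as mitotic or apoptotic. Tubulin, mitochondrial-mass and membrane-permeability phenotypes are per cents of the healthy-nucleus cells.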

[1] = 12 h, 1 µM, compound concentration 1 uM, replicate 1
[2] = 12 h, 1 µM, compound concentration 1 uM, replicate 2
[3] = 12 h, 10 µM, compound concentration 10 uM, replicate 1
[4] = 12 h, 10 µM, compound concentration 10 uM, replicate 2
[5] = 24 h, 1 µM, compound concentration 1 uM, replicate 1
[6] = 24 h, 1 µM, compound concentration 1 uM, replicate 2
[7] = 24 h, 10 µM, compound concentration 10 uM, replicate 1
[8] = 24 h, 10 µM, compound concentration 10 uM, replicate 2
[9] = 48 h, 1 µM, compound concentration 1 uM, replicate 1
[10] = 48 h, 1 µM, compound concentration 1 uM, replicate 2
[11] = 48 h, 10 µM, compound concentration 10 uM, replicate 1
[12] = 48 h, 10 µM, compound concentration 10 uM, replicate 2

## O=C(NCCO)c1cccc(-c2cc(Nc3ccc(OC(F)(F)F)cc3)ncn2)c1
[1]
  Population Apoptotic (%): 46%
  Population Fragmented Nuclei (%): 16%
  Population Healthy Nuclei (%): 60%
  Population Hoechst High Intensity Objects (%): 3%
  Population Membrane Permeable-Phenotype (%): 1%
  Population Mitochondria Different-Phenotype (%): 6%
  Population Mitotic Cells (%): 53%
  Population Normal (%): 96%
  Population Pyknosed Nuclei (%): 24%
  Population Tubulin-Different-Phenotype (%): 33%
  Total Cell Count: 130
[2]
  Population Apoptotic (%): 38%
  Population Fragmented Nuclei (%): 29%
  Population Healthy Nuclei (%): 46%
  Population Hoechst High Intensity Objects (%): 4%
  Population Membrane Permeable-Phenotype (%): 10%
  Population Mitochondria Different-Phenotype (%): 8%
  Population Mitotic Cells (%): 61%
  Population Normal (%): 95%
  Population Pyknosed Nuclei (%): 23%
  Population Tubulin-Different-Phenotype (%): 46%
  Total Cell Count: 149
[3]
  Population Apoptotic (%): 37%
  Population Fragmented Nuclei (%): 17%
  Population Healthy Nuclei (%): 59%
  Population Hoechst High Intensity Objects (%): 5%
  Population Membrane Permeable-Phenotype (%): 0%
  Population Mitochondria Different-Phenotype (%): 13%
  Population Mitotic Cells (%): 62%
  Population Normal (%): 94%
  Population Pyknosed Nuclei (%): 22%
  Population Tubulin-Different-Phenotype (%): 54%
  Total Cell Count: 185
[4]
  Population Apoptotic (%): 40%
  Population Fragmented Nuclei (%): 22%
  Population Healthy Nuclei (%): 36%
  Population Hoechst High Intensity Objects (%): 10%
  Population Membrane Permeable-Phenotype (%): 11%
  Population Mitochondria Different-Phenotype (%): 11%
  Population Mitotic Cells (%): 59%
  Population Normal (%): 89%
  Population Pyknosed Nuclei (%): 40%
  Population Tubulin-Different-Phenotype (%): 79%
  Total Cell Count: 192
[5]
  Population Apoptotic (%): 56%
  Population Fragmented Nuclei (%): 16%
  Population Healthy Nuclei (%): 60%
  Population Hoechst High Intensity Objects (%): 1%
  Population Membrane Permeable-Phenotype (%): 2%
  Population Mitochondria Different-Phenotype (%): 4%
  Population Mitotic Cells (%): 43%
  Population Normal (%): 98%
  Population Pyknosed Nuclei (%): 22%
  Population Tubulin-Different-Phenotype (%): 33%
  Total Cell Count: 135
[6]
  Population Apoptotic (%): 52%
  Population Fragmented Nuclei (%): 24%
  Population Healthy Nuclei (%): 50%
  Population Hoechst High Intensity Objects (%): 2%
  Population Membrane Permeable-Phenotype (%): 5%
  Population Mitochondria Different-Phenotype (%): 5%
  Population Mitotic Cells (%): 47%
  Population Normal (%): 97%
  Population Pyknosed Nuclei (%): 25%
  Population Tubulin-Different-Phenotype (%): 42%
  Total Cell Count: 139
[7]
  Population Apoptotic (%): 50%
  Population Fragmented Nuclei (%): 14%
  Population Healthy Nuclei (%): 61%
  Population Hoechst High Intensity Objects (%): 11%
  Population Membrane Permeable-Phenotype (%): 1%
  Population Mitochondria Different-Phenotype (%): 21%
  Population Mitotic Cells (%): 50%
  Population Normal (%): 88%
  Population Pyknosed Nuclei (%): 24%
  Population Tubulin-Different-Phenotype (%): 53%
  Total Cell Count: 175
[8]
  Population Apoptotic (%): 41%
  Population Fragmented Nuclei (%): 30%
  Population Healthy Nuclei (%): 36%
  Population Hoechst High Intensity Objects (%): 7%
  Population Membrane Permeable-Phenotype (%): 10%
  Population Mitochondria Different-Phenotype (%): 25%
  Population Mitotic Cells (%): 58%
  Population Normal (%): 92%
  Population Pyknosed Nuclei (%): 32%
  Population Tubulin-Different-Phenotype (%): 84%
  Total Cell Count: 187
[9]
  Population Apoptotic (%): 82%
  Population Fragmented Nuclei (%): 21%
  Population Healthy Nuclei (%): 65%
  Population Hoechst High Intensity Objects (%): 1%
  Population Membrane Permeable-Phenotype (%): 3%
  Population Mitochondria Different-Phenotype (%): 1%
  Population Mitotic Cells (%): 17%
  Population Normal (%): 98%
  Population Pyknosed Nuclei (%): 13%
  Population Tubulin-Different-Phenotype (%): 28%
  Total Cell Count: 130
[10]
  Population Apoptotic (%): 45%
  Population Fragmented Nuclei (%): 31%
  Population Healthy Nuclei (%): 53%
  Population Membrane Permeable-Phenotype (%): 6%
  Population Mitochondria Different-Phenotype (%): 4%
  Population Mitotic Cells (%): 54%
  Population Pyknosed Nuclei (%): 14%
  Population Tubulin-Different-Phenotype (%): 38%
  Total Cell Count: 156
[11]
  Population Apoptotic (%): 70%
  Population Fragmented Nuclei (%): 35%
  Population Healthy Nuclei (%): 51%
  Population Hoechst High Intensity Objects (%): 13%
  Population Membrane Permeable-Phenotype (%): 0%
  Population Mitochondria Different-Phenotype (%): 26%
  Population Mitotic Cells (%): 30%
  Population Normal (%): 86%
  Population Pyknosed Nuclei (%): 13%
  Population Tubulin-Different-Phenotype (%): 64%
  Total Cell Count: 170
[12]
  Population Apoptotic (%): 76%
  Population Fragmented Nuclei (%): 40%
  Population Healthy Nuclei (%): 47%
  Population Hoechst High Intensity Objects (%): 6%
  Population Membrane Permeable-Phenotype (%): 13%
  Population Mitochondria Different-Phenotype (%): 19%
  Population Mitotic Cells (%): 23%
  Population Normal (%): 93%
  Population Pyknosed Nuclei (%): 11%
  Population Tubulin-Different-Phenotype (%): 86%
  Total Cell Count: 198
